Compound activity: PubChem BioAssay, Broad Institute
DENV2 CPE rescue: inhibitors of DENV2 cytopathic effect, primary screen, cell-based, plate reader, single concentration. AID 651640, 2012. CPE inhibition, % at 9.99 µM. 350,000 compounds, 1.7% hits. DENV2-infected cells, cytopathic effect rescue; in the data active means CPE inhibition above about 20%, passing the limit was not always enough; inconclusive means no clear call, values can overlap the other calls; tested in BHK-21 cells;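 further: 0% = median of neutral control wells and 100% = median of positive control wells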
E-selectin induc: E-selectin induction in HUVECs, primary screen, imaging, HUVEC, immunofluorescence imaging, single point | P16581 | normalized: neutral wells 0, TNF-alpha wells 100 | activation, % at 7.58 µM | 260,000 compounds, 0.37% hits | AID 686992, 2013;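 active means mean E-selectin-positive cell signal at least 10% of the positive control, reached in at least 60% of replicates, without over 20% cell loss; inconclusive means no rule given, readout overlaps actives, possibly toxicity-flagged; inactive means the rest, including those meeting only one limit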
Target sequence (P16581 whole entry, looked up): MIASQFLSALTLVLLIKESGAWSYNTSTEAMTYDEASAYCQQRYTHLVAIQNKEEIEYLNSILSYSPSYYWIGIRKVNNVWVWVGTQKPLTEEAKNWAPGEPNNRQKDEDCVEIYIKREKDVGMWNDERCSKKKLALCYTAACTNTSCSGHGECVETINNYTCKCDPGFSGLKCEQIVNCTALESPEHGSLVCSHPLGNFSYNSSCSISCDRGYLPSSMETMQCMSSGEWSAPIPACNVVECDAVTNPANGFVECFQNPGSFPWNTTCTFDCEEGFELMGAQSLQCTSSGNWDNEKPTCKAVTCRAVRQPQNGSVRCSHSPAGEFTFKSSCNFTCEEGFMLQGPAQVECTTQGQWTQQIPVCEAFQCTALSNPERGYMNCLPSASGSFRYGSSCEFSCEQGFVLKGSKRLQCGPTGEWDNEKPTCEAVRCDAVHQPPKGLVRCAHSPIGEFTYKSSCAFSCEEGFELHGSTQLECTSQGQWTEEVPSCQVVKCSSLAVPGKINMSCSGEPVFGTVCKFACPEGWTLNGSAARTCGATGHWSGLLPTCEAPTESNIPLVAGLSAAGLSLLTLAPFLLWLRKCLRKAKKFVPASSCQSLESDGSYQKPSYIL
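Test system: HUVEC; input: 3,000 HUVEC/well; measured by: immunofluorescence imaging; read-out: % PE-positive cells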
C2C12 statin: suppressors of statin myotoxicity in C2C12 myotubes, primary screen, cell-based, single point, plate reader; C2C12 myotubes + simvastatin, ATP luminescence, 48 h; scaled: DMSO 0, geranylgeraniol control 100; rescue of ATP level, % at 7.49 µM; 330,000 compounds, 0.78% hits; AID 602340, 2012;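 active means mean ATP rescue above about 67%, or every replicate alone reaching that limit, limit read from the data, passing the limit was not always enough; inconclusive means no clear call, values can overlap the other calls; inactive means mean under the limit and some replicate under it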;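 further: myotubes were challenged with 10 µM simvastatin during compound exposure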
* = called active by the depositor; u = inconclusive; x = not tested or not shown; ! = not active in a repeat. Most compounds without a hit are left out; they make up all but 2.2% or so of the library.

SMILES	DENV2 CPE rescue	E-selectin induc	C2C12 statin
COCC(=O)N1CCCCN2[C@@H](CO)[C@@H](c3ccc(-c4ccc(F)cc4)cc3)[C@@H]2C1	28*	0	x
COCC(=O)N1C[C@@H]2[C@H](c3ccccc31)[C@@H](CO)N2C(=O)c1ccccc1F	41*	0	14
CCC(=O)N1Cc2cc(C(=O)NCC(F)(F)F)nc(-c3cccc(-c4cncnc4)c3)c2[C@@H]1CCO	1	x	x
O=C(N[C@@H]1CC[C@@H](CCn2cc(-c3ccccc3)nn2)O[C@@H]1CO)c1ccccc1F	-2	0	-2
COc1ccc(CN2C[C@H](O)COC[C@@H]3O[C@H](CC(=O)NCc4ccncn4)CC[C@H]32)cc1	u	0	0
C[C@H](CO)N1C[C@H](C)[C@@H](CN(C)Cc2ccc(C(F)(F)F)cc2)OCCCC[C@H](C)Oc2ccc(NS(=O)(=O)c3cccs3)cc2C1=O	4	0	-62
CNC[C@H]1Oc2ccc(NC(=O)CCN3CCOCC3)cc2C(=O)N([C@H](C)CO)C[C@@H]1C	27*	0	-19
C[C@H](CO)N1C[C@H](C)[C@@H](CN(C)CC2CCCCC2)Oc2ccc(NS(=O)(=O)c3ccc(Cl)cc3)cc2CC1=O	8	-11	123*
OC[C@H]1[C@@H](c2ccc(-c3ccccc3F)cc2)[C@H]2CN(Cc3cncnc3)CCCCN21	7	0	-13
C[C@@H]1CN([C@@H](C)CO)C(=O)c2cccc(NS(=O)(=O)c3cn(C)cn3)c2O[C@H]1CN(C)C(=O)Nc1ccc(F)cc1	4	-5	9
COc1ccccc1C(=O)Nc1ccc2c(c1)C(=O)N(C)C[C@@H](OC)[C@H](C)CN(C)[C@@H](C)CO2	47*	0	13
O=C1NC[C@@H](CCCCN2CCN(Cc3ccccc3)C(=O)C2=O)N(CCC2CCCCC2)C1=O	21*	x	x
CSC(=S)N/N=C/c1ccccc1	-3	x	87*
Cc1nc2ccccc2c(=O)n1-c1ccc(NS(=O)(=O)c2ccc(F)cc2)cc1	4	0	-4
CCOc1cccc(SCc2noc(C(=O)NCCOC)c2C(=O)O)c1	6	0	-19
Fc1cccc(CN2CCN3CCCC3C2C2CCCCC2)c1 (centres undefined)	x	x	129*
CCCNC(=O)N1C[C@H](C)[C@@H](OC)CN(C)C(=O)c2cc(NS(=O)(=O)CC(F)(F)F)ccc2OC[C@H]1C	9	0	1
CCCCCCN(C(=O)CCCCCN1C(=O)NC(c2ccc(-c3ccccc3)cc2)C(C(=O)OCc2ccccc2)=C1C)C(C(=O)NCCCC)C1CCCCC1 (centres undefined)	0	0	x
Cc1ccc(S(=O)(=O)N(C)C[C@H]2Oc3c(NS(=O)(=O)c4ccc(Cl)cc4)cccc3C(=O)N([C@@H](C)CO)C[C@H]2C)cc1	74*	0	-11
CN1CCN(C(=O)C[C@@H]2C[C@@H]3c4cc(NC(=O)Nc5ccc(F)cc5)ccc4O[C@@H]3[C@H](CO)O2)CC1	-6	-1	5
O=C(C1CCCC1)N1CCCCN2[C@H](CO)[C@@H](c3ccc(C#CC4CC4)cc3)[C@H]2C1	3	x	x
Cc1noc(C)c1S(=O)(=O)Nc1ccc2c(c1)C(=O)N([C@H](C)CO)C[C@@H](C)[C@H](CN(C)Cc1ccc(Cl)c(Cl)c1)O2	-7	x	x
COc1ccccc1Nc1nc(NCCO)nc(N2CCCC2)n1	-1	0	-4
Cc1ccc(S(=O)(=O)Nc2ccc3c(c2)CC(=O)N([C@H](C)CO)C[C@H](C)[C@@H](CN(C)C(=O)Nc2ccccc2)O3)cc1	-8	x	-7
COc1cc2c(cc1O)C=[N+](Cc1cccc(OC(F)(F)F)c1)CC2	2	x	x
SMILES	DENV2 CPE rescue	E-selectin induc	C2C12 statin
C[C@H](CO)N1C[C@H](C)[C@H](CN(C)Cc2ccc(-c3ccccc3)cc2)Oc2ccc(NS(C)(=O)=O)cc2C1=O	-1	0	-21
O=C(NCCS(=O)(=O)N1CCN(c2ccccc2)CC1)C1CCCCC1	2	0	9
C[C@H](CO)N1C[C@H](C)[C@H](CN(C)C(=O)CN(C)C)Oc2cc(C#Cc3cccnc3)ccc2S1(=O)=O	-4	0	1
O=C(CNC(=O)c1ccccc1F)NCCN1C(=O)S/C(=C\c2ccccc2Cl)C1=O	81*	x	x
O=C(C[C@H]1CC[C@H](NC(=O)CCN2CCCCC2)[C@H](CO)O1)Nc1ccc(-c2ccccc2)cc1	-1	0	-17
CCC(=O)N1C[C@H]2[C@@H](c3ccccc31)[C@@H](CO)N2C(=O)Nc1ccccc1F	3	0	-6
N#C[C@@H]1[C@H](c2ccc(C3=CCCC3)cc2)[C@@H](CO)N1C(=O)Cc1ccncc1	14	2	13
COc1ccc(C(=O)NCc2cccnc2)cc1Br	x	x	9
C[C@H](CO)N1C[C@H](C)[C@@H](CN(C)S(C)(=O)=O)Oc2c(NC(=O)C3CCOCC3)cccc2C1=O	5	-13	-27
Cc1ccc(NCc2n[nH]c(=S)n2-c2ccccc2)cc1	-3	30*	x
C[C@@H]1CN([C@@H](C)CO)C(=O)c2cccc(NC(=O)NC3CCCCC3)c2O[C@H]1CN(C)S(=O)(=O)c1ccc(Cl)cc1	-10	0	-5
C[C@H]1CN([C@@H](C)CO)C(=O)c2cc(NC(=O)NC3CCCCC3)ccc2O[C@@H]1CN(C)Cc1ccncc1	-6	0	-26
CC1(C(=O)NS(=O)(=O)Cc2cccc(Cl)c2)CCN1C(=O)c1ccc(C2CCCCC2)cc1 (centres undefined)	90*	0	-10
COC(=O)NC(=C(Cl)Cl)S(=O)(=O)c1ccccc1	x	x	147*
C[C@H]1CN([C@@H](C)CO)C(=O)c2cc(C#CCN(C)C)cnc2O[C@H]1CN(C)C(=O)Nc1cccc(F)c1	-3	0	0
Cc1noc(C)c1NC(=O)N(C)C[C@H]1Oc2c(NC(=O)Nc3ccc4c(c3)OCO4)cccc2C(=O)N([C@@H](C)CO)C[C@@H]1C	-1	0	-4
Cc1nc(SCc2c(F)cccc2Cl)n[nH]1	x	x	-29
OCCNc1cc(-n2nc(-c3ccccc3)cc2-c2ccccc2)ncn1	x	x	114*
Cc1noc(C)c1NC(=O)Nc1ccc2c(c1)C(=O)N([C@H](C)CO)C[C@@H](C)[C@H](CN(C)Cc1ccc(Cl)c(Cl)c1)OCCCC[C@@H](C)O2	-6	0	x
COc1ccc(C2NC(C(=O)O)Cc3c2[nH]c2ccccc32)cc1OC (centres undefined)	x	x	116*
O=C(Cc1ccccc1)NCc1cccnc1	x	0	-1
COCC#Cc1ccc2c(c1)O[C@H](CN(C)CC1CC1)[C@H](C)CN([C@@H](C)CO)S2(=O)=O	-7	0	-17
